Test results taken from paper PMC10519257 (Journal of Enzyme Inhibition and Medicinal Chemistry, 2023).
Ends that are not written are not given here.

Legend:
[1] = test system: isolated uterus; settings: rat isolated uterus; cited from earlier work
[2] = test system: rat mammary gland; settings: cited from earlier work
[3] = Stability in phosphate buffer pH 7.2; format: physicochemical
In short: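 Peptides were incubated at 37 °C in phosphate buffer at pH 7.2 without serum. Remaining peptide was sampled at 1, 3, 5, 20, 24 and 48 h and measured by RP-HPLC-MS.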

[4] = Serum stability; format: in vitro ADME, human
In short: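 Test compound in water (1 mg/mL stock) diluted to 0.1 mg/mL in phosphate buffer pH 7.2, then added to serum from one 40th-week pregnant donor (oxytocinase-rich) and incubated at 37 °C with a reference peptide as internal standard. Aliquots at 1, 3, 5, 20, 24, 48 h were quenched in H2O/CH3CN (1:1) with 0.1% TFA, held 5 min at 0 °C and centrifuged.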

half-life [3]	half-life ([4]; human, serum)	time after which not detectable by analytical RP-HPLC ([4]; woman serum at 40th week of pregnancy, 37 °C)	Compound	contractile activity [1]	contractile activity [2]
			(1,6-di-alanine)-oxytocin (AYIQNAPLG; ends and bridges not checked; UniProt P01178 20-28, looked up, variant C1A C6A) [[Ala(1,6)]OT]	devoid of any contractile activity	devoid of any contractile activity
24 h	16 h	48 h	CC[C@H](C)[C@@H]1NC(=O)[C@H](Cc2ccc(O)cc2)NC(=O)[C@@H](N)CSSC[C@@H](C(=O)N2CCC[C@H]2C(=O)N[C@@H](CC(C)C)C(=O)NCC(N)=O)NC(=O)[C@H](CC(N)=O)NC(=O)[C@H](CCC(N)=O)NC1=O [OT, Oxytocin]		
			(1,6-di-serine)-oxytocin (SYIQNSPLG; ends and bridges not checked; UniProt P01178 20-28, looked up, variant C1S C6S) [[Ser(1,6)]OT]	devoid of any contractile activity	devoid of any contractile activity
